According to ChEMBL document CHEMBL4196175, “First SAR Study for Overriding NRAS Mutant Driven Acute Myeloid Leukemia” (J Med Chem, 2018):
Activity calls are given as the source filed them. No cut-off for these calls is given here.

What was measured:
Activated CDC42 kinase 1 = Activated CDC42 kinase 1 (Homo sapiens, UniProt Q07912); test: Inhibition of ACK1 (unknown origin) by radiometric biochemical kinase assay
[1] = target: T1, Mitogen-activated protein kinase kinase kinase kinase 2 (Homo sapiens, UniProt Q12851); test: Inhibition of GCK (unknown origin) by radiometric biochemical kinase assay
T1 sequence (Q12851 whole entry): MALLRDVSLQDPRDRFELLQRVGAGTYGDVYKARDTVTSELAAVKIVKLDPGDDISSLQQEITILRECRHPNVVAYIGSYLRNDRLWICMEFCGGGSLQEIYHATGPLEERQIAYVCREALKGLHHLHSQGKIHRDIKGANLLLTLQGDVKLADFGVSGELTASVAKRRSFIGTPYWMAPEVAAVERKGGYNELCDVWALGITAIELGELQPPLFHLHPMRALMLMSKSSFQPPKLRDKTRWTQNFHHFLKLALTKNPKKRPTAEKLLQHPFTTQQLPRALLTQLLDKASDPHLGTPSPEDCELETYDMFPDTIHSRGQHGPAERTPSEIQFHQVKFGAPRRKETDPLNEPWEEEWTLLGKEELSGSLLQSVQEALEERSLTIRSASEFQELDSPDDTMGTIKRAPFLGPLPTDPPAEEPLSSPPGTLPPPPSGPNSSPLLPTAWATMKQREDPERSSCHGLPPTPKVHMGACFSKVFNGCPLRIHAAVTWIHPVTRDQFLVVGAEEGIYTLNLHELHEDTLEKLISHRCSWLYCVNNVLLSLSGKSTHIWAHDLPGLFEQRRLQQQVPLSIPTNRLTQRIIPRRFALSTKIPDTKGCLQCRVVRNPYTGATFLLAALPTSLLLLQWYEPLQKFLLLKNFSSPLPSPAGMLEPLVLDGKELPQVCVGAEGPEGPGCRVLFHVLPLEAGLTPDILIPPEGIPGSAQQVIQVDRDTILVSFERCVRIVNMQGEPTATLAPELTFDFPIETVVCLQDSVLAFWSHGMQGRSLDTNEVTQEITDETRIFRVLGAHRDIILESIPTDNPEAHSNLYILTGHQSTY

[2] = Growth inhibition of parental mouse BA/F3 cells after 72 hrs by celltiter-glo assay; type: cell-based, BaF3
Mus musculus = organism: Mus musculus; test: Inhibition of ACK1/GCK in mouse BA/F3 cells assessed as reduction in NRAS-G12D mutant-mediated cell proliferation after 72 hrs by celltiter-glo assay; type: cell-based
OCI-AML-3 [3] = test: Growth inhibition of human OCI-AML3 cells harboring NRAS-Q61L mutant after 72 hrs by celltiter-glo assay; type: functional; conditions: OCI-AML-3, 72 h
[4] = Growth inhibition of parental human U937 cells after 72 hrs by celltiter-glo assay; type: cell-based, U-937
[5] = Metabolic stability in human liver microsomes assessed as compound remaining at 1 uM after 30 mins; type: ADME, microsome; conditions: read-out: Stability
[6] = Metabolic stability in dog liver microsomes assessed as compound remaining at 1 uM after 30 mins; type: ADME, Canis lupus familiaris, microsome; conditions: read-out: Stability
[7] = Metabolic stability in rat liver microsomes assessed as compound remaining at 1 uM after 30 mins; type: ADME, microsome; conditions: read-out: Stability
[8] = Metabolic stability in mouse liver microsomes assessed as compound remaining at 1 uM after 30 mins; type: ADME, microsome; conditions: read-out: Stability
CYP1A2 = target: T2, CYP1A2 (Homo sapiens, UniProt P05177); test: Inhibition of CYP1A2 (unknown origin) assessed as activity remaining at 10 uM relative to control; type: ADME; conditions: read-out: Activity
T2 sequence (P05177 whole entry): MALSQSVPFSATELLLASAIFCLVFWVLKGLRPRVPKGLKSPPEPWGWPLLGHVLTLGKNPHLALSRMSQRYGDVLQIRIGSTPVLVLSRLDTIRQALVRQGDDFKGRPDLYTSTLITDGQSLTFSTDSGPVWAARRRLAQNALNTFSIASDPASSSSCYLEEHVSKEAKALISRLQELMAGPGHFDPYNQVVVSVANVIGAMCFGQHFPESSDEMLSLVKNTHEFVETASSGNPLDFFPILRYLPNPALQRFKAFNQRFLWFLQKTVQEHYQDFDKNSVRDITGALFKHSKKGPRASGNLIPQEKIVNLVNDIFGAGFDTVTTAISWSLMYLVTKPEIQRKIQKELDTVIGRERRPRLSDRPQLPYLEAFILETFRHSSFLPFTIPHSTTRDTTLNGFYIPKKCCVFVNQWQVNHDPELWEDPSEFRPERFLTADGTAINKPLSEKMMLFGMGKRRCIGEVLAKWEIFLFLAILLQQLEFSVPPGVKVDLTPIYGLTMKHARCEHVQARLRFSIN

CYP2C9 = CYP2C9 (Homo sapiens, UniProt P11712); test: Inhibition of CYP2C9 (unknown origin) assessed as activity remaining at 10 uM relative to control; type: ADME; conditions: read-out: Activity
CYP2C9, sequence (P11712 whole entry): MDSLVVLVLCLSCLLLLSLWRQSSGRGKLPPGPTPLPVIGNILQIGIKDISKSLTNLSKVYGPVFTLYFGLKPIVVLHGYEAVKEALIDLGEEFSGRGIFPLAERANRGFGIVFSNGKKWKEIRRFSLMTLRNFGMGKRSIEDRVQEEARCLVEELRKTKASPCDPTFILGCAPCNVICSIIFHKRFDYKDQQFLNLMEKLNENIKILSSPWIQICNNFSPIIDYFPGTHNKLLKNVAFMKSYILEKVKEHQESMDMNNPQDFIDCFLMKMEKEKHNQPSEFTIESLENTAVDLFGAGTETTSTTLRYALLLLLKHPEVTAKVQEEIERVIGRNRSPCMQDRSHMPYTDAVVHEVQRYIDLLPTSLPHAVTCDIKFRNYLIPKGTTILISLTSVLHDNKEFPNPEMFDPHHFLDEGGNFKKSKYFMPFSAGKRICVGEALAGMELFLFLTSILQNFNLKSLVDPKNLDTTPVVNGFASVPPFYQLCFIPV

CYP2D6 = CYP2D6 (Homo sapiens, UniProt P10635); test: Inhibition of CYP2D6 (unknown origin) assessed as activity remaining at 10 uM relative to control; type: ADME; conditions: read-out: Activity
CYP2D6, sequence (P10635 whole entry): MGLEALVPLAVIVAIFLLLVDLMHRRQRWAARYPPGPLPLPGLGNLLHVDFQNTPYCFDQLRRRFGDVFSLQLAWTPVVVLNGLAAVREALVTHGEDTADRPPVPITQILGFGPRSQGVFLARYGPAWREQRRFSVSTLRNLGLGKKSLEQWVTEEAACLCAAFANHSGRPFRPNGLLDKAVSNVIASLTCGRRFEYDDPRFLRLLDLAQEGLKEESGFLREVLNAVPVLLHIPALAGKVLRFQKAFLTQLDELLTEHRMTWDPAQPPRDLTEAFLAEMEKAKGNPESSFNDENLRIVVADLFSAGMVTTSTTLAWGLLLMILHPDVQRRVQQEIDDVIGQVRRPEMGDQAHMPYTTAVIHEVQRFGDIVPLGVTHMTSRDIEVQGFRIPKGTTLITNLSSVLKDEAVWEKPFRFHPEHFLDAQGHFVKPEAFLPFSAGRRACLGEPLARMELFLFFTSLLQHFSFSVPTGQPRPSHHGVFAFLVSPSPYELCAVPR

CYP3A4 = CYP3A4 (Homo sapiens, UniProt P08684); test: Inhibition of CYP3A4 (unknown origin) assessed as activity remaining at 10 uM relative to control; type: ADME; conditions: read-out: Activity
CYP3A4, sequence (P08684 whole entry): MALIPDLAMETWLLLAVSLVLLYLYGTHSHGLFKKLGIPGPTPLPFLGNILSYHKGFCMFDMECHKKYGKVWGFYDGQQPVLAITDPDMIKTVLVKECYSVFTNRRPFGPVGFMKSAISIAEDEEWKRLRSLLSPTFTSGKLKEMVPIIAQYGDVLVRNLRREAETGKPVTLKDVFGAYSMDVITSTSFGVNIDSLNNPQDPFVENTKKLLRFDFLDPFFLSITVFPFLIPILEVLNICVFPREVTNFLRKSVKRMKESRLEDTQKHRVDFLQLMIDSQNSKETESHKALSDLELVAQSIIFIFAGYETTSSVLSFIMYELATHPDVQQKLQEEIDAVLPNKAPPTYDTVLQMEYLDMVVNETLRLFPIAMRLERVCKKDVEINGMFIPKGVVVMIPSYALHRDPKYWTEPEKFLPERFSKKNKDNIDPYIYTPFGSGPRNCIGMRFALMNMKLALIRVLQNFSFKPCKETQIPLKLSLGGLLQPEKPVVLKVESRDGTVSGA

BaF3 [9] = test: Induction of apoptosis in mouse BA/F3 cells expressing NRAS-G12D mutant assessed as increase in cleaved PARP levels at 1 uM after 24 hrs by Western blot analysis; type: functional, cell-based
Method in brief: (§1)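 Cells treated 24 h with indicated concentrations (1 µM; 5 µM also used in Ba/F3-NRAS-G12D); cleaved PARP, cleaved caspase 3, bcl-2 and MCL1 detected by western blot with actin as loading control.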

BaF3 [10] = test: Induction of apoptosis in mouse BA/F3 cells expressing NRAS-G12D mutant assessed as increase in cleaved caspase-3 levels at 1 uM after 24 hrs by Western blot analysis; type: functional, cell-based; method in brief: as §1
BaF3 [11] = test: Induction of apoptosis in mouse BA/F3 cells expressing NRAS-G12D mutant assessed as decrease in bcl2 levels at 1 uM after 24 hrs by Western blot analysis; type: functional, cell-based; method in brief: as §1
BaF3 [12] = test: Induction of apoptosis in mouse BA/F3 cells expressing NRAS-G12D mutant assessed as decrease in MCL1 levels at 1 uM after 24 hrs by Western blot analysis; type: functional, cell-based; method in brief: as §1
OCI-AML-3 [13] = test: Cell cycle arrest in human OCI-AML3 cells harboring NRAS Q61L mutant assessed as accumulation at G0/G1 phase at 1 uM after 24 hrs by propidium iodide staining based FACS analysis; type: functional
Method in brief: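 OCI-AML3 cells treated 24 h at indicated concentrations, including 1 µM; cell-cycle phase distribution measured by flow cytometry after propidium iodide staining.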

OCI-AML-3 [14] = test: Inhibition of anchorage-independent cell growth in human OCI-AML3 cells harboring NRAS Q61L mutant assessed as reduction in colony number at 0.1 to 1 uM after 14 days by iodonitrotetrazolium chloride staining-based soft agar assay; type: functional
Method in brief: (§2)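 OCI-AML3 cells embedded in 0.7% low-melting agar, incubated 2 weeks with compound at 0.1 or 1 µM; colony number and colony size per well measured by automated image analysis; n = 3 per condition, SD, one-way ANOVA.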

OCI-AML-3 [15] = test: Inhibition of anchorage-independent cell growth in human OCI-AML3 cells harboring NRAS Q61L mutant assessed as reduction in colony size at 0.1 to 1 uM after 14 days by iodonitrotetrazolium chloride staining-based soft agar assay; type: functional; method in brief: as §2
BaF3 [16] = test: Antileukemic activity against mouse BA/F3 cells harboring NRAS-G12D mutant/luciferase allografted in immunodeficient mouse at 8 mg/kg/day, po qd administered on day 6 post implantation measured on day 20 post implantation by bioluminescence imaging method; type: functional, organism-based
Method in brief: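 Immunodeficient mice injected via tail vein with Ba/F3-NRAS-G12D/Luc cells, dosed orally once daily (8 or 15 mg/kg/day) or vehicle for 3 weeks, n=4 per cohort; bioluminescence imaged every two days after luciferin 150 mg/kg, quantified by bio-photonic analysis.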

BaF3 [17] = test: Antileukemic activity against mouse BA/F3 cells harboring NRAS-G12D mutant allografted in immunodeficient mouse assessed as median survival time at 8 mg/kg/day, po qd administered on day 6 post implantation (reference value: 23 days); type: functional
OCI-AML-3 [18] = test: Antileukemic activity against human OCI-AML3 cells harboring NRAS-Q61L mutant xenografted in immunodeficient mouse assessed as tumor volume at 8 mg/kg/day, po qd administered on day 21 post implantation measured on […] (reference value: 100%); type: functional
OCI-AML-3 [19] = test: Growth inhibition of ACK1/GCK knockdown human OCI-AML3 cells harboring NRAS-Q61L mutant at 0.2 uM after 72 hrs by celltiter-glo assay; type: functional, cell-based

Activated CDC42 kinase 1, sequence (Q07912 whole entry): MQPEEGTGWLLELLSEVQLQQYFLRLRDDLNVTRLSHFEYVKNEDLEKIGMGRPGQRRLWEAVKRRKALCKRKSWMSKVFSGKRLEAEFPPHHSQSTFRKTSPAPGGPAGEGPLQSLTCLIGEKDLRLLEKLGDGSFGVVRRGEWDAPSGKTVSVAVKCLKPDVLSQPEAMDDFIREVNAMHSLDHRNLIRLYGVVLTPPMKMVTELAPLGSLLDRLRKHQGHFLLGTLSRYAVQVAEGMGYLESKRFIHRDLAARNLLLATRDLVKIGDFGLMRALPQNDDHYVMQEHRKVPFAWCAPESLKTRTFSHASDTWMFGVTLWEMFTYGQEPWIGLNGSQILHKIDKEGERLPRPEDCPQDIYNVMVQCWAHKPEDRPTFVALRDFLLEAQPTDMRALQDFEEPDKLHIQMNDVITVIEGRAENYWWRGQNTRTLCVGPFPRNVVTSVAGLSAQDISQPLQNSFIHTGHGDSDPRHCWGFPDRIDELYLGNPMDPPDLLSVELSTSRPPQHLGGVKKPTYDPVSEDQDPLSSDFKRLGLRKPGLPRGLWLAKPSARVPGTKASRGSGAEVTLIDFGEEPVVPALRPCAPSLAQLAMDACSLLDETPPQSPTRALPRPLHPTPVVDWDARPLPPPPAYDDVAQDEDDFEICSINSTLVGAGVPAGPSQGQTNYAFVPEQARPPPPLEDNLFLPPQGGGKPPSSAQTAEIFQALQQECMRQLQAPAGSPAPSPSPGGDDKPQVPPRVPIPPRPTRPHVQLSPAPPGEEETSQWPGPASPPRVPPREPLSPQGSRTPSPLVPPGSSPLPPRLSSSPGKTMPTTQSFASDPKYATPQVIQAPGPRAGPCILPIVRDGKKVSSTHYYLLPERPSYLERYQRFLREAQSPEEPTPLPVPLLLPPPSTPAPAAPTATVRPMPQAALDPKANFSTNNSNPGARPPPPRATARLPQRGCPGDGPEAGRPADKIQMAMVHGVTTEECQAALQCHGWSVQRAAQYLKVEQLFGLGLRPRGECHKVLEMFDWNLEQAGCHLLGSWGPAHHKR

Cc1ccc(Nc2ncc3c(n2)N(C)C(=O)N(c2cc(NC(=O)c4cccc(C(F)(F)F)c4)ccc2C)C3)cn1
IC50 (Activated CDC42 kinase 1): 25 nM
IC50 [1]: 8 nM
GI50 at 72 h [2]: 1030 nM
GI50 (Mus musculus): 81 nM
GI50 (OCI-AML-3 [3]): 219 nM
GI50 at 72 h [4]: 4380 nM
remaining at 0.5 h, 1 µM [5]: 78.6%
remaining at 0.5 h, 1 µM [6]: 55.3%
remaining at 0.5 h, 1 µM [7]: 84.8%
remaining at 0.5 h, 1 µM [8]: 80.5%
activity at 10 µM (CYP1A2): 93.2%
activity at 10 µM (CYP2C9): 27%
activity at 10 µM (CYP2D6): 68.4%
activity at 10 µM (CYP3A4): > 100%
Activity (BaF3 [9]): Active
Activity (BaF3 [10]): Active
Activity (BaF3 [11]): Active
Activity (BaF3 [12]): Active
Activity (OCI-AML-3 [13]): Active
growth inhibition (GI) (OCI-AML-3 [14]): Active
growth inhibition (GI) (OCI-AML-3 [15]): Active
Activity (BaF3 [16]): Active
MSD (BaF3 [17]): 31 days
Activity (OCI-AML-3 [18]): 53.8%
growth inhibition (GI) (OCI-AML-3 [19]): Active
